# Data published in ChEMBL document CHEMBL2057095, “Discovery and SAR of orally efficacious tetrahydropyridopyridazinone PARP inhibitors for the treatment of cancer” (Bioorg Med Chem, 2012).
# How the values were obtained:
# [1] = AUC (0 to 3 hrs) in mouse at 10 mg/kg, po; format: ADME, organism-based; design: time < 3 hr, dose 10 mg/kg, route oral; conditions: plasma
# Summary of the method: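 Screening mouse PK: single oral dose of 10 mg/kg; plasma concentrations determined up to 3 h.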
# [2] = Cmax in mouse at 10 mg/kg, po; format: ADME, organism-based; design: dose 10 mg/kg, route oral; conditions: in vivo
# Summary of the method: (§1)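 Standard mouse PK: oral dose of 10 mg/kg and intravenous dose of 3 mg/kg; plasma concentrations determined up to 8 h.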
# [3] = Half life in mouse at 3 mg/kg, iv; format: ADME, organism-based; design: dose 3 mg/kg, route intravenous; conditions: in vivo; summary of the method: as §1
# B16-F10 [4] = assay: Potentiation of TMZ antitumor activity against mouse B16F10 cells xenografted in po dosed C57BL/6 mouse assessed as increase in tumor growth inhibition administered BID from day 5 to day 9 post-tumor implantation; format: functional, organism-based
# Summary of the method: (§2)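 Syngeneic B16F10 model: 6 × 10⁴ cells with 50% matrigel implanted s.c. into the flank of female C57BL/6 mice (6–8 weeks, 20 g). […] TMZ given orally at 50 mg/kg/day once daily over the same days. Tumor growth and body weight monitored.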
# Mus musculus [5] = assay: (§3) Toxicity in C57BL/6 mouse bearing B16F10 tumor assessed as body weight loss at […], po administered BID from day 5 to day 9 post-tumor implantation co-administered with temozolomide relative to vehicle-treated control; format: organism-based; design: route oral; conditions: in vivo
# [6] = (§4) Oral bioavailability in mouse at 10 mg/kg; format: ADME, organism-based; conditions: in vivo; summary of the method: as §1
# Mus musculus [7] = assay: Toxicity in C57BL/6 mouse bearing B16F10 tumor assessed as body weight loss at 5 mg/kg/day, po administered BID from day 5 to day 9 post-tumor implantation co-administered with temozolomide relative to vehicle-treated control; format: organism-based; design: route oral; conditions: in vivo; summary of the method: as §2
# [8] = (§5) Clearance in mouse at 10 mg/kg, po and 3 mg/kg, iv; format: ADME, organism-based; conditions: in vivo; summary of the method: as §1
# [9] = (§6) AUC (0 to 8 hrs) in mouse at 10 mg/kg, po; format: ADME, organism-based, Plasma; design: time < 8 hr, dose 10 mg/kg, route oral; conditions: plasma; summary of the method: as §1
# [10] = Volume of distribution at steady state in mouse at 10 mg/kg, po and 3 mg/kg, iv; format: ADME, organism-based; conditions: in vivo, read-out: Vdss; summary of the method: as §1
# Mus musculus [11] = assay: as §3; format: organism-based; design: route oral; conditions: in vivo; remark: listed apart in the source
# Mus musculus [12] = assay: as §4; format: ADME, organism-based; conditions: in vivo; summary of the method: as §1
# Mus musculus [13] = assay: as §5; format: ADME, organism-based; conditions: in vivo; summary of the method: as §1
# Mus musculus [14] = assay: as §6; format: ADME, organism-based, Plasma; design: time < 8 hr, dose 10 mg/kg, route oral; conditions: in vivo, 8 h; summary of the method: as §1
# Mus musculus [15] = assay: Toxicity in C57BL/6 mouse bearing B16F10 tumor assessed as body weight loss at 50 mg/kg/day, po administered QD from day 5 to day 9 post-tumor implantation relative to vehicle-treated control; format: organism-based; design: route oral; conditions: in vivo; summary of the method: as §2
# Mus musculus [16] = assay: Antitumor activity against B16F10 tumor xenografted in C57BL/6 mouse assessed as tumor growth inhibition at 50 mg/kg/day, po administered QD from day 5 to day 10 post-tumor implantation; format: organism-based; design: route oral; conditions: C57BL/6, B16-F10, po, read-out: GI
# Summary of the method: (§7)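 Syngeneic B16F10 melanoma: 6 × 10⁴ cells in 50% matrigel injected s.c. into the flank of female C57BL/6 mice, 6–8 weeks old, 20 g. PARP inhibitor given orally on days 5–10 at 10, 30 or 60 mg/kg/day, bid. TMZ given orally at 50 mg/kg/day, qd, days 5–10. Tumor growth and body weight followed to day 21.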
# Mus musculus [17] = assay: Toxicity in C57BL/6 mouse bearing B16F10 tumor assessed as body weight loss at 50 mg/kg/day, po administered QD from day 5 to day 10 post-tumor implantation relative to vehicle-treated control; format: organism-based; design: route oral; conditions: in vivo; summary of the method: as §7
# Mus musculus [18] = assay: Toxicity in C57BL/6 mouse bearing B16F10 tumor assessed as body weight loss at 60 mg/kg/day, po administered BID from day 5 to day 10 post-tumor implantation co-administered with temozolomide relative to vehicle-treated control; conditions: in vivo
# Mus musculus [19] = assay: Toxicity in C57BL/6 mouse bearing B16F10 tumor assessed as mortality at 10 to 30 mg/kg/day, po administered BID from day 5 to day 10 post-tumor implantation co-administered with temozolomide; format: organism-based; design: route oral; conditions: in vivo
# B16-F10 [20] = assay: Potentiation of temozolomide-induced antitumor activity against mouse B16F10 cells xenografted in po dosed C57BL/6 mouse assessed as tumor growth inhibition administered BID from day 5 to day 10 post-tumor implantation; format: functional, organism-based; summary of the method: as §7
# Mus musculus [21] = assay: Toxicity in C57BL/6 mouse bearing B16F10 tumor assessed as body weight loss at 30 mg/kg/day, po administered BID from day 5 to day 10 post-tumor implantation co-administered with temozolomide relative to vehicle-treated control; format: organism-based; design: route oral; conditions: in vivo; summary of the method: as §7
Structure (SMILES),AUC(0-t) at 3 h [1] [ng·h/mL],Cmax [2] [ng/mL],half-life [3] [min],Vd [10] [L/kg],F (Mus musculus [12]) [%],CL (Mus musculus [13]) [mL/min/kg],AUC (Mus musculus [14]) [ng·h/mL],also measured
O=C(c1cc(Cc2n[nH]c(=O)c3c2NCCC3)ccc1F)N1CCN(c2ccccc2)CC1,2900,–,–,–,–,–,–,–
O=C(c1cc(Cc2n[nH]c(=O)c3c2NCCC3)ccc1F)N1CCN(c2ccccn2)CC1,2900,2010,156,7.66,–,–,–,Activity (B16-F10 [4]): Dose-dependent effect; Activity (Mus musculus [5]): 3%; bioavailability [6]: 67%; Activity (Mus musculus [7]): 21%; clearance [8]: 34 mL/min/kg; AUC(0-t) at 8 h [9]: 5950 ng·h/mL; Activity (Mus musculus [11]): 3%
O=C(c1cc(Cc2n[nH]c(=O)c3c2CCCC3)ccc1F)N1CCN(c2ncccn2)CC1,–,1030,21.6,2.33,48,75.8,2380,–
O=C1CCCC(=O)N1c1cc(Cc2n[nH]c(=O)c3c2NCCC3)ccc1F,70,–,–,–,–,–,–,–
O=C(c1cc(Cc2n[nH]c(=O)c3c2NCCC3)ccc1F)N1CCN(c2ncccn2)CC1,2900,5600,232,4.99,–,–,–,bioavailability [6]: 36%; clearance [8]: 14.8 mL/min/kg; AUC(0-t) at 8 h [9]: 9060 ng·h/mL
O=C(c1cc(Cc2n[nH]c(=O)c3c2NCCC3)ccc1F)N1CCN(C(=O)C(F)(F)F)CC1,70,–,–,–,–,–,–,–
CC(=O)N1CCN(C(=O)c2cc(Cc3n[nH]c(=O)c4c3NCCC4)ccc2F)CC1,70,–,–,–,–,–,–,–
O=C1CCCN1c1cc(Cc2n[nH]c(=O)c3c2CCCC3)ccc1F,–,140,16.8,4.78,13,195.3,330,–
O=C(c1cc(Cc2n[nH]c(=O)c3c2CCCC3)ccc1F)N1CCN(c2ccccn2)CC1,–,1090,66,9.48,74,98.7,2700,–
Cn1nnc2c(C(N)=O)ncn2c1=O [TEMOZOLOMIDE],–,–,–,–,–,–,–,Activity (Mus musculus [15]): 2%; inhibition at 50 mg/kg (Mus musculus [16]): 30%; Activity (Mus musculus [17]): 1%
O=C1CCCN1c1cc(Cc2n[nH]c(=O)c3c2NCCC3)ccc1F,–,1500,29.4,5.25,106,124,3110,Activity (Mus musculus [18]): 12%; Activity (Mus musculus [19]): Non-toxic; Activity (B16-F10 [20]): Dose-dependent effect; Activity (Mus musculus [21]): 3%
